Source: ChEMBL document CHEMBL3046721, “3-(Arylthiomethyl)isoxazole-4,5-dicarboxamides: chemoselective nucleophilic chemistry and insecticidal activity” (2009)
Activity calls are given as the source filed them.

How the values were obtained:
Spodoptera exigua [1] = test: Insecticidal activity against larvae of Spodoptera exigua fed with artificial diet containing compound assessed as mortality after 6 days by high-throughput screening assay; format: functional; set-up: concentration or dose not given beside the values
Outline: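 Artificial diet (100 μl/well, 96-well) pretreated with 12 μg compound in 30 μl DMSO-acetone-water (2:1:7), dried several hours, then seeded with eggs. Plates covered, kept in dark at 29°C, mortality recorded 6 days post-treatment. Six replicates per treatment.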

Aedes aegypti = test: Insecticidal activity against larvae of Aedes aegypti assessed as mortality after 3 days by high-throughput screening assay; format: functional, organism-based
Outline: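 One-day-old larvae placed in 96-well plates pre-treated with 6 μg/well, applied in 15 μl DMSO-acetone-water (1:1:8) and dried. Plates lidded, held at room temperature, mortality graded 3 days post-treatment. Six replicates per treatment.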

Spodoptera exigua [2] = test: Insecticidal activity against second-instar larval stage of Spodoptera exigua fed with artificial diet containing compound assessed as mortality at 50 ug/cm2 after 5 days by diet-based secondary assay; format: functional; conditions: 120 h
Outline: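 Second-instar larvae on 128-well trays with 1 mL diet dosed at 50 μg/cm2, eight wells per treatment under clear plastic. Percent mortality averaged over the eight wells, scored 5 days after assay start; tested only on primary-screen hits (>67% mortality).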

Helicoverpa zea = test: Insecticidal activity against second-instar larval stage of Helicoverpa zea (corn earworm) fed with artificial diet containing compound assessed as mortality after 5 days by diet-based secondary assay; format: functional, organism-based
Outline: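 Follow-up for primary-screen hits (>67% mortality): 128-well diet trays, 1 mL diet containing selected dosages, second-instar larvae. Wells covered with clear plastic, eight wells per treatment, percent mortality averaged over eight wells at 5 days. Approximate LC50 estimated by probit analysis.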

Compound	mortality (Spodoptera exigua [1]) [%]	mortality (Aedes aegypti)	mortality at 50 µg/cm2 (Spodoptera exigua [2]) [%]	mortality (Helicoverpa zea)
CCCNC(=O)c1onc(CSc2ccc(Cl)cc2)c1C(=O)NCCC	50	inactive	–	–
O=C(NCc1ccccc1)c1onc(CSc2ccc(Cl)cc2)c1C(=O)NCc1ccccc1	67	inactive	0	–
COCCNC(=O)c1c(CSc2ccc(Cl)cc2)noc1C(=O)NCc1ccccc1	17	inactive	–	–
C=CCNC(=O)c1onc(CS(=O)(=O)c2ccccc2)c1C(=O)NCC=C	100	inactive	0	inactive
CCCCNC(=O)c1onc(CSc2ccccc2)c1C(=O)NCCCC	–	inactive	–	–
CC(C)NC(=O)c1onc(CS(=O)(=O)c2ccccc2)c1C(=O)NC(C)C	100	inactive	0	inactive
CCCNC(=O)c1c(CSc2ccc(Cl)cc2)noc1C(=O)NCc1ccccc1	100	inactive	0	inactive
C=CCNC(=O)c1onc(CSc2ccc(Cl)cc2)c1C(=O)NCC=C	17	inactive	–	–
CCCCNC(=O)c1c(CS(=O)(=O)c2ccccc2)noc1C(=O)NCc1ccccc1	67	inactive	0	–
C=CCNC(=O)c1c(CS(=O)(=O)c2ccccc2)noc1C(=O)NCc1ccccc1	100	inactive	0	inactive
Cc1cc(C)cc(SCc2noc(C(=O)NC(C)C)c2C(=O)NC(C)C)c1	–	inactive	–	–
C=CCNC(=O)c1onc(CSc2cc(C)cc(C)c2)c1C(=O)NCC=C	17	inactive	–	–
CCCNC(=O)c1c(CSc2ccccc2)noc1C(=O)NCc1ccccc1	83	inactive	38	inactive
CC(C)NC(=O)c1c(CS(=O)(=O)c2ccc(Cl)cc2)noc1C(=O)NCc1ccccc1	–	inactive	–	–
O=C(NCc1ccccc1)c1onc(CSc2ccncc2)c1C(=O)NCc1ccccc1	–	inactive	–	–
CC(C)CCNC(=O)c1onc(CSc2ccccc2)c1C(=O)NCCC(C)C	33	inactive	–	–
COCCNC(=O)c1onc(CSc2ccccc2)c1C(=O)NCCOC	83	inactive	0	inactive
O=C(NCc1ccccc1)c1onc(CSc2ccccc2)c1C(=O)NCc1ccccc1	67	inactive	–	–
CCCCNC(=O)c1onc(CSc2cccc(OC)c2)c1C(=O)NCCCC	–	inactive	–	–
CCCNC(=O)c1onc(CSc2cccc(OC)c2)c1C(=O)NCCC	50	inactive	–	–
C=CCNC(=O)c1onc(CSc2ccccn2)c1C(=O)NCC=C	17	inactive	–	–

Compound	mortality (Spodoptera exigua [1]) [%]	mortality (Aedes aegypti)	mortality at 50 µg/cm2 (Spodoptera exigua [2]) [%]	mortality (Helicoverpa zea)
CCCNC(=O)c1onc(CSc2ccc(F)cc2)c1C(=O)NCCC	33	inactive	–	–
COCCNC(=O)c1onc(CSc2cccc(OC)c2)c1C(=O)NCCOC	67	inactive	0	–
CCCCNC(=O)c1onc(CS(=O)(=O)c2ccc(Cl)cc2)c1C(=O)NCCCC	100	inactive	0	inactive
COCCNC(=O)c1onc(CSc2ccccn2)c1C(=O)NCCOC	17	inactive	–	–
C=CCNC(=O)c1onc(CSc2ccc(F)cc2)c1C(=O)NCC=C	67	inactive	0	–
CCCCNC(=O)c1onc(CSc2cc(C)cc(C)c2)c1C(=O)NCCCC	–	inactive	–	–
C=CCNC(=O)c1onc(CSc2ccccc2)c1C(=O)NCC=C	33	inactive	–	–
COCCNC(=O)c1onc(CS(=O)(=O)c2ccc(Cl)cc2)c1C(=O)NCCOC	100	inactive	0	inactive
CCCCNC(=O)c1onc(CSc2ccccn2)c1C(=O)NCCCC	–	inactive	–	–
CC(C)NC(=O)c1c(CSc2ccccc2)noc1C(=O)NCc1ccccc1	83	inactive	0	inactive
CCCNC(=O)c1onc(CSc2ccccn2)c1C(=O)NCCC	50	inactive	–	–
COCCNC(=O)c1onc(CSc2ccc(Cl)cc2)c1C(=O)NCCOC	83	inactive	0	inactive
CC(C)NC(=O)c1onc(CSc2ccc(Cl)cc2)c1C(=O)NC(C)C	83	inactive	0	inactive
CC(C)NC(=O)c1onc(CS(=O)(=O)c2ccc(Cl)cc2)c1C(=O)NC(C)C	97	inactive	0	inactive
O=C(NCc1ccccc1)c1onc(CSc2ccccn2)c1C(=O)NCc1ccccc1	67	inactive	0	–
CCCNC(=O)c1onc(CS(=O)(=O)c2ccccc2)c1C(=O)NCCC	100	inactive	0	inactive
C=CCNC(=O)c1c(CS(=O)(=O)c2ccc(Cl)cc2)noc1C(=O)NCc1ccccc1	100	inactive	38	inactive
CCCNC(=O)c1onc(CSc2ccncc2)c1C(=O)NCCC	33	inactive	–	–
COCCNC(=O)c1c(CSc2ccccc2)noc1C(=O)NCc1ccccc1	17	inactive	–	–
COCCNC(=O)c1onc(CSc2ccc(F)cc2)c1C(=O)NCCOC	67	inactive	0	–
COc1cccc(SCc2noc(C(=O)NCCC(C)C)c2C(=O)NCCC(C)C)c1	–	inactive	–	–

Compound	mortality (Spodoptera exigua [1]) [%]	mortality (Aedes aegypti)	mortality at 50 µg/cm2 (Spodoptera exigua [2]) [%]	mortality (Helicoverpa zea)
COCCNC(=O)c1onc(CSc2cc(C)cc(C)c2)c1C(=O)NCCOC	–	inactive	–	–
CC(C)CCNC(=O)c1c(CSc2ccccc2)noc1C(=O)NCc1ccccc1	67	inactive	0	–
CCCCNC(=O)c1onc(CSc2ccc(F)cc2)c1C(=O)NCCCC	50	inactive	–	–
CC(C)NC(=O)c1onc(CSc2ccc(F)cc2)c1C(=O)NC(C)C	50	inactive	–	–
CC(C)NC(=O)c1onc(CSc2ccccn2)c1C(=O)NC(C)C	50	inactive	–	–
C=CCNC(=O)c1onc(CSc2ccncc2)c1C(=O)NCC=C	17	inactive	–	–
CCCCNC(=O)c1onc(CSc2ccncc2)c1C(=O)NCCCC	67	inactive	0	–
CC(C)CCNC(=O)c1c(CSc2ccc(Cl)cc2)noc1C(=O)NCc1ccccc1	67	inactive	0	–
CCCNC(=O)c1onc(CSc2cc(C)cc(C)c2)c1C(=O)NCCC	50	inactive	–	–
CC(C)CCNC(=O)c1onc(CSc2ccncc2)c1C(=O)NCCC(C)C	83	inactive	0	–
COCCNC(=O)c1c(CS(=O)(=O)c2ccccc2)noc1C(=O)NCc1ccccc1	100	inactive	–	inactive
CC(C)NC(=O)c1onc(CSc2ccccc2)c1C(=O)NC(C)C	67	inactive	0	–
CCCCNC(=O)c1onc(CSc2ccc(Cl)cc2)c1C(=O)NCCCC	33	inactive	–	–
Cc1cc(C)cc(SCc2noc(C(=O)NCCC(C)C)c2C(=O)NCCC(C)C)c1	–	inactive	–	–
CC(C)CCNC(=O)c1onc(CSc2ccccn2)c1C(=O)NCCC(C)C	–	inactive	–	–
COCCNC(=O)c1onc(CSc2ccncc2)c1C(=O)NCCOC	50	inactive	–	–
CCCNC(=O)c1onc(CSc2ccccc2)c1C(=O)NCCC	50	inactive	–	–
O=C(NCc1ccccc1)c1onc(CSc2ccc(F)cc2)c1C(=O)NCc1ccccc1	67	inactive	0	–
COc1cccc(SCc2noc(C(=O)NCc3ccccc3)c2C(=O)NCc2ccccc2)c1	50	inactive	–	–
C=CCNC(=O)c1onc(CSc2cccc(OC)c2)c1C(=O)NCC=C	67	inactive	0	–
C=CCNC(=O)c1c(CSc2ccccc2)noc1C(=O)NCc1ccccc1	0	inactive	–	–
